Where a SMILES comes first, the peptide text is derived from it. [ ]: non-standard residue; d: D form. Nva = CCC[C@H](N)C(=O)O
Tests used:
STAM mice = assay: STAM; assay type: in vivo, C57BL/6N mice
In short: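 Male C57BL/6N mice received 200 μg streptozotocin s.c. at 2 days after birth and were fed HFD (57 kcal% fat) from week 4 to week 9. From week 6 to week 9, mice received saline vehicle or test compound at 0.5 or 5 mg/kg/day, by daily s.c. injection or s.c. osmotic pump (0.25 μL/h); n=6/group. Read-outs were body weight during treatment, and terminal plasma ALT/AST (dry-chemistry analyser) and liver weight. Unpaired two-sided t-test.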

[1] = Pharmacokinetic study after single s.c. injection; assay type: in vivo, Sprague-Dawley rats; conditions: male, Sprague-Dawley, rat, plasma, sc, 10 mg/kg
In short: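 Male adult Sprague–Dawley rats (two per cage, 22–24°C, 12-h light cycle) received a single s.c. dose of 10 mg/kg. Plasma peptide was measured by LC–MS/MS. PK parameters were computed with values below LLOQ set to zero.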

[2] = test system: mice with TAA-induced liver injury / CCl4-induced liver fibrosis; conditions: cited from earlier work
[3] = cited from earlier work
[4] = test system: human induced pluripotent stem (iPS) cell-derived hepatocytes; assay: LDH release cytotoxicity assay; assay type: cell-based; conditions: ALY688 0.5 to 2000 nM, globular adiponectin 1 μg/mL; 4 and 24 h; Figure S1B
In short: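 iPS cell-derived human hepatocytes were exposed to test compound at 0.5, 1, 100, 500, 1000, 1500 and 2000 nM, to globular adiponectin 1 μg/mL, or to H₂O₂ 500 μM for 4 and 24 h. Cytotoxicity was quantified as LDH release by kit per manufacturer. Experiments were repeated at least three times; mean ± SEM.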

[5] = test system: human induced pluripotent stem (iPS) cell-derived hepatocytes; assay: MTT cytotoxicity assay; assay type: cell-based; conditions: ALY688 0.5 to 2000 nM, globular adiponectin 1 μg/mL; 4 and 24 h; Figure S1A
In short: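 iPS cell-derived human hepatocytes were exposed to test compound at 0.5, 1, 100, 500, 1000, 1500 and 2000 nM, to globular adiponectin 1 μg/mL, or to H₂O₂ 500 μM for 4 and 24 h. Viability was quantified by MTT formazan per manufacturer. Experiments were repeated at least three times; mean ± SEM.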

liver of CDAHFD-fed mice = assay: Hepatic gene expression in CDAHF mouse model; assay type: in vivo, C57BL/6N mice; conditions: RT-qPCR, 30 mg/kg oral
CDAHFD-fed mice [6] = assay: CDAHF diet-induced mouse model of MASH; assay type: in vivo, C57BL/6N mice; conditions: 30 mg/kg/day oral dosing; Figure 2c-g
In short: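 Male C57BL/6N mice, 8 weeks old, fed a choline-deficient, low-methionine high-fat diet (60 kcal% fat) for 12 weeks. From week 3, obeticholic acid 30 mg/kg was given daily by oral gavage in 0.5% CMC/0.01% Tween-80 for 9 weeks. Vehicle-treated chow-fed mice served as negative controls (n=10/group). End-of-treatment read-outs were serum ALT/AST by commercial kits, liver weight, hepatic TG and H&E NAS scoring.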

CDAHFD-fed mice [7] = assay: Hepatic fibrosis in CDAHF mouse model; assay type: in vivo, C57BL/6N mice; conditions: 30 mg/kg daily oral; Figure 3a-c
[8] = continuous infusion, high dose 5 mg/kg/day, vs control mice

CCC[C@H](NC(=O)[C@@H]1CCCN1C(=O)[C@@H](NC(=O)[C@H](N)CC(N)=O)[C@@H](C)CC)C(=O)N[C@@H](CC(C)C)C(=O)N[C@@H](Cc1ccc(O)cc1)C(=O)N[C@H](CO)C(=O)N[C@@H](Cc1ccccc1)C(=O)N[C@@H](C)C(=O)N[C@H](CO)C(N)=O [ALY688] (H-[dN]IP[Nva]LY[dS]FA[dS]-NH2; N-terminus and C-terminus assumed)
Body weight during the treatment period (STAM mice; 0.5 or 5 mg/kg/day, daily s.c. or osmotic pump, Figure 1b): did not induce change in body weight
Serum ALT level (STAM mice; [8]): slightly lower levels of ALT without statistical significance
Serum AST level (STAM mice; [8]): significantly reduced
Serum ALT and AST levels (STAM mice; daily s.c. injection, 0.5 or 5 mg/kg/day, vs vehicle): did not affect
half-life [1]: 27 min
Effect against TAA-induced liver injury and CCl4-induced liver fibrosis [2]: liver protective effects
Stability in mouse plasma [3]: good stability
Cytotoxicity, LDH release assay [4]: No toxicity
Cytotoxicity, MTT assay [5]: No toxicity

CC[C@H]1[C@@H](O)[C@@H]2[C@H](CC[C@]3(C)[C@@H]([C@H](C)CCC(=O)O)CC[C@@H]23)[C@@]2(C)CC[C@@H](O)C[C@@H]12 [OCA, obeticholic acid]
Hepatic expression of fatty acid oxidation genes (Acot1, Acox1, Cyp4a12) (liver of CDAHFD-fed mice; Figure 4e): restored
Hepatic expression of fibrosis-related genes (Tgfβ, Col1a1, Timp1) (liver of CDAHFD-fed mice; Figure 4f): appeared to reduce the expression of most of these fibrotic genes, although without statistical significance
Expression of MASH-induced inflammatory genes (liver of CDAHFD-fed mice; Figure 4g): failed to reverse
Effect on alleviating MASH (CDAHFD-fed mice [6]): did not show beneficial effects
Hepatic fibrosis by histological examination (CDAHFD-fed mice [7]): protective effects against hepatic fibrosis
